Test results: ChEMBL document CHEMBL3593170 (J Nat Prod, 2015)
Activity calls are given as the source filed them. The calls are words filed in the database; no cut-off is given here.

Tests used:
[1] = Effect on Ca2+ response in TREx-HEK cells at 1 uM by Fluo-4 AM dye-based Ca2+ imaging assay; type: ADME, cell-based; details: human
Method in brief: (§1)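 Tetracycline-induced (1 μg/mL, 24 h after seeding) TREx HEK cells stably expressing hTRPA1, or TREx HEK cells not expressing TRPA1; Fluo-4 AM 3 μM loading 1 h 37 °C; Ca2+ change read at 37 °C. Response as % of 5 μM ionomycin; mean ± SEM, n = 3−8.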

[2] = biological target: T1, Transient receptor potential cation channel subfamily A member 1 (Homo sapiens, UniProt O75762); experiment: Activation of human TRPA1 expressed in TREx-HEK cells at 1 uM by Fluo-4 AM dye-based Ca2+ imaging assay; type: cell-based; method in brief: as §1
[3] = biological target: T1, Transient receptor potential cation channel subfamily A member 1; experiment: Activation of human TRPA1 expressed in TREx-HEK cells by Fluo-4 AM dye-based Ca2+ imaging assay relative to 100 uM ITC; type: cell-based
[4] = biological target: T2, Transient receptor potential cation channel subfamily V member 1 (Homo sapiens, UniProt Q8NER1); experiment: Activation of human TRPV1 expressed in TREx-HEK cells by Fluo-4 AM dye-based Ca2+ imaging assay relative to 10 uM capsaicin; type: cell-based
[5] = biological target: Transient receptor potential cation channel subfamily M member 8 (Mus musculus) (UniProt Q8R4D5); experiment: Agonist activity at mouse TRPM8 expressed in TREx-HEK cells at 300 uM by Fluo-4 AM dye-based Ca2+ imaging assay; type: cell-based
Method in brief: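 Mouse TRPM8 stably expressed in TREx HEK cells, induced with 1 μg/mL tetracycline; Fluo-4 AM 3 μM loading, 1 h, 37 °C; compounds 300 μM freshly diluted from DMSO; Ca2+ change read at 37 °C; ionomycin 5 μM for maximum fluorescence; menthol 100 μM agonist control, BCTC 10 μM antagonist.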

[6] = biological target: T2, Transient receptor potential cation channel subfamily V member 1; experiment: Activation of human TRPV1 expressed in TREx-HEK cells by Fluo-4 AM dye-based Ca2+ imaging assay; type: cell-based
[7] = biological target: T1, Transient receptor potential cation channel subfamily A member 1; experiment: Activation of human TRPA1 expressed in TREx-HEK cells by Fluo-4 AM dye-based Ca2+ imaging assay; type: cell-based
[8] = biological target: T1, Transient receptor potential cation channel subfamily A member 1; experiment: Activation of human TRPA1 expressed in TREx-HEK cells at 1 uM in presence of TRPA1 antagonist HC030031 by Fluo-4 AM dye-based Ca2+ imaging assay; type: cell-based; method in brief: as §1
[9] = biological target: T2, Transient receptor potential cation channel subfamily V member 1; experiment: Activation of human TRPV1 expressed in TREx-HEK cells at 300 uM by Fluo-4 AM dye-based Ca2+ imaging assay; type: cell-based
Method in brief: (§2)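 TREx HEK cells stably expressing hTRPV1 (tetracycline 1 μg/mL induction) or parental TREx HEK cells lacking TRPV1, Fluo-4 AM (3 μM, 1 h, 37 °C) loaded; compounds at 300 μM, capsazepine 30 μM co-added where stated; Ca2+ at 37 °C as % of 5 μM ionomycin; mean ± SEM, n = 3−7.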

[10] = Effect on Ca2+ response in TREx-HEK cells at 300 uM by Fluo-4 AM dye-based Ca2+ imaging assay; type: ADME, cell-based; details: human; method in brief: as §2
[11] = biological target: T2, Transient receptor potential cation channel subfamily V member 1; experiment: Activation of human TRPV1 expressed in TREx-HEK cells at 300 uM in presence of TRPV1 antagonist CPZ by Fluo-4 AM dye-based Ca2+ imaging assay; type: cell-based; method in brief: as §2
[12] = Effect on Ca2+ response in TREx-HEK cells at 30 uM by Fluo-4 AM dye-based Ca2+ imaging assay; type: ADME, cell-based; details: human
Method in brief: as §1, with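 “°C. Compounds in DMSO, diluted in measuring buffer just before addition; 1 μM (30 μM for one compound); HC030031 30 μM co-added where stated.” for “°C.”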

[13] = biological target: T1, Transient receptor potential cation channel subfamily A member 1; experiment: Activation of human TRPA1 expressed in TREx-HEK cells at 30 uM by Fluo-4 AM dye-based Ca2+ imaging assay; type: cell-based
Method in brief: as §1, with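 “°C. Compounds in DMSO, diluted in measuring buffer just before addition; 1 μM (30 μM for one compound); HC030031 30 μM co-added where stated.” for “°C.”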

[14] = biological target: T1, Transient receptor potential cation channel subfamily A member 1; experiment: Activation of human TRPA1 expressed in TREx-HEK cells at 30 uM in presence of TRPA1 antagonist HC030031 by Fluo-4 AM dye-based Ca2+ imaging assay; type: cell-based

T1 sequence (O75762 whole entry): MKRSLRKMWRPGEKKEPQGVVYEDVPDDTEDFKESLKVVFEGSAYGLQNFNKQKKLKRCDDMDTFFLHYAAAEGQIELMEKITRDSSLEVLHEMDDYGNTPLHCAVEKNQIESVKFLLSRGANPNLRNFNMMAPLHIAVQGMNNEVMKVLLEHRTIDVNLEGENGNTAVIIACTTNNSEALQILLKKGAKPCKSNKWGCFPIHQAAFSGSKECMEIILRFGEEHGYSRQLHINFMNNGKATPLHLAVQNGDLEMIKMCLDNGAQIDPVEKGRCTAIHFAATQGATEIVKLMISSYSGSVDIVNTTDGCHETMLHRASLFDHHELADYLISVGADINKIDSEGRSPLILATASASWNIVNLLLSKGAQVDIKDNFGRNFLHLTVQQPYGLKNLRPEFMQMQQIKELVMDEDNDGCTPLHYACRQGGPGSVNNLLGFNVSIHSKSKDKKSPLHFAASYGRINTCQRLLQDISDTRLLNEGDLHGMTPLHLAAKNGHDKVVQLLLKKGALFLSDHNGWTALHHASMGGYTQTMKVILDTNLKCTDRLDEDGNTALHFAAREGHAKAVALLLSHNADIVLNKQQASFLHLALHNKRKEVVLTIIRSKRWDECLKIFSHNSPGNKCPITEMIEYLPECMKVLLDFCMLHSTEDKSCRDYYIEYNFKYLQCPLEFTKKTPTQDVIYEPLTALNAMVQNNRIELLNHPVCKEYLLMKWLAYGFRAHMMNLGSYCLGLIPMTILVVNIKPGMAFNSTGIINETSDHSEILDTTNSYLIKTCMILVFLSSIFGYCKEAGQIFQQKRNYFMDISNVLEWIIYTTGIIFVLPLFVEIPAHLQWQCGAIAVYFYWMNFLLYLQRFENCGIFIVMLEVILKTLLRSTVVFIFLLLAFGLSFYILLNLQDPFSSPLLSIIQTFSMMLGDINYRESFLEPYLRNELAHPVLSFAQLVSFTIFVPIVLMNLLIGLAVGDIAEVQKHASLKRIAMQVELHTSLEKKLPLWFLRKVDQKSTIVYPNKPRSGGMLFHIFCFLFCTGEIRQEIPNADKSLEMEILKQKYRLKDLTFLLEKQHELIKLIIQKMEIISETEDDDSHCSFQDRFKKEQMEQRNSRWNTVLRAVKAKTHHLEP
Chain of Transient receptor potential cation channel subfamily M member 8 (Mus musculus) (Q8R4D5 whole entry): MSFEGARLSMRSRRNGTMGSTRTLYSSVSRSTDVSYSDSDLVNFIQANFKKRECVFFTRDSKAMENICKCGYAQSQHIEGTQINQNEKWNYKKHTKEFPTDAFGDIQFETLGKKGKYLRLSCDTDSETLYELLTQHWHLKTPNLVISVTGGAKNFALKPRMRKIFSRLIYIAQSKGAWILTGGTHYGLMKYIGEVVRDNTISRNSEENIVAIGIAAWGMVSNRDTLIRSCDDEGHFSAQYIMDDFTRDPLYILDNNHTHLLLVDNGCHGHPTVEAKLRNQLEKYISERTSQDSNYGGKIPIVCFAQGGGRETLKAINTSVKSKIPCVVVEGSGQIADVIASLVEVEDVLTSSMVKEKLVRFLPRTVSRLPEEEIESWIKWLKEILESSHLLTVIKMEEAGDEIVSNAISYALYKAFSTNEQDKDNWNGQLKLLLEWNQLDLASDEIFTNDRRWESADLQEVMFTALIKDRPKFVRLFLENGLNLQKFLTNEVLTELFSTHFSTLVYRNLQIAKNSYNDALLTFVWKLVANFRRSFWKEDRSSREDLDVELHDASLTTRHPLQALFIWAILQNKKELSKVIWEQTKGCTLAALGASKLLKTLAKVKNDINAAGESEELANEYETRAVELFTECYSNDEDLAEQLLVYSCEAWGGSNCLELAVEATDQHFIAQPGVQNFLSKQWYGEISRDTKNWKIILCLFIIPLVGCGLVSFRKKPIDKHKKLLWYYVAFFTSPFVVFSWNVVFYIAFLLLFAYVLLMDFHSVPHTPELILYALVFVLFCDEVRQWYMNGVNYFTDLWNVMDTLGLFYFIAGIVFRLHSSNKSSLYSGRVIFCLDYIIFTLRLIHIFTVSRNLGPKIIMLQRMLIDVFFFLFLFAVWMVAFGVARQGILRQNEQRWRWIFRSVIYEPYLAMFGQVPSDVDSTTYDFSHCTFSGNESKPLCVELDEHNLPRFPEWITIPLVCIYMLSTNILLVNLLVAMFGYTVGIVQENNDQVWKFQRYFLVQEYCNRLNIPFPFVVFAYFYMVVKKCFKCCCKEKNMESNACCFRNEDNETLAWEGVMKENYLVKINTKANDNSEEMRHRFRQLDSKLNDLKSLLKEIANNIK
T2 sequence (Q8NER1 whole entry): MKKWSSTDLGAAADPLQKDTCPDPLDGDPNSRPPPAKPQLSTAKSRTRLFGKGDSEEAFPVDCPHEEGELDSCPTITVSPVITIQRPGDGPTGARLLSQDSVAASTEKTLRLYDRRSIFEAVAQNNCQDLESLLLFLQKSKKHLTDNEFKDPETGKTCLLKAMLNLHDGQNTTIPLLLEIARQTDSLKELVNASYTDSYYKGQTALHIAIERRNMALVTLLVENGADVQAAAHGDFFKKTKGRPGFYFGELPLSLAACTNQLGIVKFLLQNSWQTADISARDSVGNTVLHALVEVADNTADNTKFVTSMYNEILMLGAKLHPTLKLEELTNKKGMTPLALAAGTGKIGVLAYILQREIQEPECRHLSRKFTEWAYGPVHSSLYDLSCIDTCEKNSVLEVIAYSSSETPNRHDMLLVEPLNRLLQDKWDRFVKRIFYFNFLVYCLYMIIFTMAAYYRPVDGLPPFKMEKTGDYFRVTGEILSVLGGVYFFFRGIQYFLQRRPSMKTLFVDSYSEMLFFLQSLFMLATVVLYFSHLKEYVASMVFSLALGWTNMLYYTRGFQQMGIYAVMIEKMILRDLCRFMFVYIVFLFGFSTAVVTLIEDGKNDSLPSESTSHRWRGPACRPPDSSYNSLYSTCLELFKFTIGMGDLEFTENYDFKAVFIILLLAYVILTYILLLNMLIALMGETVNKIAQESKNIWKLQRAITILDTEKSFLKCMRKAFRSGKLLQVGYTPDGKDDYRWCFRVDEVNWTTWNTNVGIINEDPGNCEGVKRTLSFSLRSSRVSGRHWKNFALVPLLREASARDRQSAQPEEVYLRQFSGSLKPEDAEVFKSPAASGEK

Row | Structure (SMILES) | Activity [1] | Activity [2] | max activation [3] | max activation [4] | Activity [5] | EC50 ([6]; trex-hek) | EC50 [7] | Activity [8] | Activity [9] | Activity [10] | EC50 ([6]; read-out: EC50) | Activity [11] | Activity [12] | Activity [13] | Activity [14]
1 | CC(C)CN=C=S | Non-toxic | Active | 89% | inactive | inactive | Not Active | 690 nM | inactive | – | – | – | – | – | – | –
2 | CSCCCCCN=C=S | Non-toxic | Active | 92% | inactive | inactive | Not Active | 500 nM | inactive | inactive | – | – | – | – | – | –
3 | C=CCCCCN=C=S | Non-toxic | Active | 93% | inactive | inactive | Not Active | 1040 nM | inactive | inactive | – | – | – | – | – | –
4 | S=C=NCCc1ccccc1 [PHENETHYLISOTHIOCYANATE] | Non-toxic | Active | 94% | 43% | inactive | – | 370 nM | inactive | Active | Non-toxic | 180000 nM | inactive | – | – | –
5 | Oc1ccc(CN=C=S)cc1 | – | – | 96% | 63% | inactive | – | 20000 nM | – | Active | Non-toxic | 170000 nM | inactive | Non-toxic | Active | inactive
6 | CSCCCN=C=S | Non-toxic | Active | 94% | inactive | inactive | Not Active | 450 nM | inactive | inactive | – | – | – | – | – | –
7 | C=CCN=C=S [ALLYL ISOTHIOCYANATE] | Non-toxic | Active | 97% | 25% | inactive | – | – | inactive | Active | Non-toxic | 160000 nM | inactive | – | – | –
8 | CCC(C)N=C=S (centres undefined) | Non-toxic | Active | 88% | 62% | inactive | – | 680 nM | inactive | Active | Non-toxic | 100000 nM | inactive | – | – | –
9 | C=CCCCN=C=S | Non-toxic | Active | 90% | inactive | inactive | Not Active | 540 nM | inactive | inactive | – | – | – | – | – | –
10 | S=C=NCc1ccccc1 [BENZYL ISOTHIOCYANATE] | Non-toxic | Active | 95% | 49% | inactive | – | 250 nM | inactive | Active | Non-toxic | 223000 nM | inactive | – | – | –
11 | CSCCCCCCCN=C=S | Non-toxic | Active | 90% | inactive | inactive | Not Active | 610 nM | inactive | inactive | – | – | – | – | – | –
12 | C=CCCCCCN=C=S | Non-toxic | Active | 90% | inactive | inactive | Not Active | 1050 nM | inactive | inactive | – | – | – | – | – | –
13 | CSCCCCCCN=C=S | – | Active | 92% | inactive | inactive | Not Active | 580 nM | inactive | inactive | – | – | – | – | – | –
14 | C=CCCN=C=S | Non-toxic | Active | 95% | inactive | inactive | Not Active | 360 nM | inactive | inactive | – | – | – | – | – | –
15 | CC(C)N=C=S [ISOPROPYL ISOTHIOCYANATE] | Non-toxic | Active | 82% | 50% | inactive | – | 530 nM | inactive | Active | Non-toxic | 100000 nM | inactive | – | – | –
